Here are results for 18 compounds from ChEMBL document CHEMBL3120051, “Synthesis of novel 1,2-benzothiazine 1,1-dioxide-3-ethanone oxime N-aryl acetamide ether derivatives as potent anti-inflammatory agents and inhibitors of monocyte-to-macrophage transformation” (Eur J Med Chem, 2014).

The source made the active and inactive calls. The rule behind the calls is not given here.

Series [1] deals with THP-1. The series is described as follows: Antiinflammatory activity in human THP1 cells assessed as inhibition of PMA-induced CD-36 expression at 10 uM incubated for 2 hrs prior to PMA challenge measured after 36 hrs by RT-PCR analysis. The class given is functional, cell-based. The procedure, abridged:
(§1)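 THP-1 monocytes (ATCC; RPMI 1640, 10% FBS, 37 °C, 5% CO2) pretreated 2 h, then 100 nM PMA for 36 h. Total RNA extracted in TRIzol, cDNA made, and LOX-1 and CD-36 transcripts measured by RT-PCR with gene-specific primers; GAPDH served as loading control.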

For series [2], the system named is THP-1. The series is described as follows: Antiinflammatory activity in human THP1 cells assessed as inhibition of PMA-induced LOX-1 expression at 10 uM incubated for 2 hrs prior to PMA challenge measured after 36 hrs by RT-PCR analysis. It counts as functional, cell-based. In outline: as §1
The test system of series [3] is THP-1. Kind of series: Antiinflammatory activity in human THP1 cells assessed as inhibition of PMA-induced increase in mitochondrial number at 10 uM incubated for 2 hrs prior to PMA challenge measured after 48 hrs by confocal microscopy. The class given is functional, cell-based. In outline:
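Cells were treated in cover-glass-bottom dishes: 10 µM for 2 h, then 100 nM PMA. After 48 h they were stained 1 h with 200 nM MitoTracker CMXRos in HBSS and counterstained with DAPI. Confocal imaging used rhodamine and DAPI filters, with five fields of view, and gentle washes between steps.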

The subject of series [4] is THP-1. Kind of series: Antiinflammatory activity in human THP1 cells assessed as inhibition of PMA-induced increase in cell size at 10 uM incubated for 2 hrs prior to PMA challenge measured after 48 hrs by light microscopy. The class given is functional, cell-based. In outline:
(§2)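 After 2 h pretreatment at 10 µM and 100 nM PMA for 48 h, THP-1 cultures had medium removed and were washed twice with warm DPBS. Phase-contrast light microscopy images were then used to assess adherence and monocyte/macrophage transformation.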

Series [5] concerns THP-1. Kind of series: Antiinflammatory activity in human THP1 cells assessed as inhibition of PMA-induced increase in cell adherence at 10 uM incubated for 2 hrs prior to PMA challenge measured after 48 hrs by light microscopy. It counts as functional, cell-based. The procedure, abridged: as §2
Series [6] concerns the target Matrix metalloproteinase-9 (Homo sapiens) (UniProt P14780). The series is described as follows: Inhibition of MMP-9 in human THP1 cells assessed as inhibition of PMA-induced monocyte to macrophage transformation at 10 uM incubated for 2 hrs prior to PMA challenge measured after 48 hrs by gelation zymography. The class given is cell-based. To be noted: THP-1. In outline:
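THP-1 monocytes were pretreated 2 h at 10 µM, then stimulated with 100 nM PMA for 48 h. Conditioned medium was run without reducing agent on 10% SDS-PAGE containing 0.1% gelatin. Gels were renatured 30 min in 0.25% Triton X-100 and developed overnight at room temperature in Tris/CaCl2/Brij 35 buffer.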

Series [7] in a line: Cytotoxicity against human THP1 cells assessed as cell viability at 20 uM after 72 hrs by trypan blue dye exclusion assay. The class given is cell-based. The note with it: THP-1 cells, read-out: Activity. The procedure, abridged:
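THP-1 cells were seeded at 2×10^5 cells/ml in triplicate and exposed to 20 µM for 72 h. Cells were then harvested, resuspended in 0.4% trypan blue, and percent viable cells counted on an automated cell counter chamber.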

For series [8], the system named is THP-1. The series is described as follows: Antiinflammatory activity in human THP1 cells assessed as inhibition of PMA-induced MCP-1 secretion incubated for 2 hrs prior to PMA challenge measured after 72 hrs by ELISA. The class given is functional, cell-based. In outline:
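THP-1 monocytes, 2×10^5/ml, received 5, 10 and 20 µM for 2 h before 100 nM PMA. Supernatant MCP-1 was measured by ELISA kit 72 h after PMA, with absorbance at 450 nm corrected at 570 nm and standard-curve quantitation. Percent inhibition is relative to control. IC50 is the predicted 50%-inhibition concentration, mean ± SD of three independent experiments.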
On the technique in general: In an ELISA, binding on a coated surface is turned into a signal by an enzyme label.

The subject of series [9] is THP-1. The series is described as follows: Antiinflammatory activity in human THP1 cells assessed as inhibition of PMA-induced IL-8 secretion incubated for 2 hrs prior to PMA challenge measured after 48 hrs by ELISA. It counts as functional, cell-based. The procedure, abridged:
(§3)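 Seeded at 2×10^5/ml, THP-1 cells were pretreated 2 h with 5, 10 and 20 µM, then stimulated with 100 nM PMA. Supernatants were taken after 48 h and assayed by ELISA kit, read at 450 nm corrected at 570 nm, and quantified against standard curves (pg/ml). Percent inhibition was calculated versus control. IC50 is the predicted 50%-inhibition concentration, mean ± SD of three independent experiments.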

Series [10] has as its system THP-1. Kind of series: Antiinflammatory activity in human THP1 cells assessed as inhibition of PMA-induced TNF-alpha secretion incubated for 2 hrs prior to PMA challenge measured after 48 hrs by ELISA. The class given is functional, cell-based. In outline: as §3

Sequence of Matrix metalloproteinase-9 (Homo sapiens) (P14780 whole entry): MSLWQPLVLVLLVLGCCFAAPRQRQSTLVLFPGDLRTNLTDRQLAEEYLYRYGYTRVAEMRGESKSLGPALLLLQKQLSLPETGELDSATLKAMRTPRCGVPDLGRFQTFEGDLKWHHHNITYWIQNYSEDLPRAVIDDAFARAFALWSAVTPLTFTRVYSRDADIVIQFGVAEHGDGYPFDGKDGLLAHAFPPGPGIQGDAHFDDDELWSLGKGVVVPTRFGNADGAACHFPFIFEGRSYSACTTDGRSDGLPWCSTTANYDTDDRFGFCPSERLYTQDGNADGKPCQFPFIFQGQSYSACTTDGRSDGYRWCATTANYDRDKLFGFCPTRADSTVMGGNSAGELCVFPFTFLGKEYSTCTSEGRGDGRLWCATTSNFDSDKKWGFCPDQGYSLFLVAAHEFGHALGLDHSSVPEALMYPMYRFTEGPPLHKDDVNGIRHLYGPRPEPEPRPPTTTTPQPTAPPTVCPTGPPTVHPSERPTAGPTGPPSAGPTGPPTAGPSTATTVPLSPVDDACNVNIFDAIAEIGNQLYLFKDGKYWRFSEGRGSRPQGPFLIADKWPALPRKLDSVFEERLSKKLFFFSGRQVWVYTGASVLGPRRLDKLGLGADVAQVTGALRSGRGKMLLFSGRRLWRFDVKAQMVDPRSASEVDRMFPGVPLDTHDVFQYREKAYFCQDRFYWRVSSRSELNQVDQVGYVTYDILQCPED

Consider `C/C(=N\OCC(=O)Nc1ccc(C(F)(F)F)cc1)C1=C(O)c2ccccc2S(=O)(=O)N1C`, for which the inhibition result (in the series on THP-1 [1]; with THP-1 [2]; with THP-1 [3]; in the series on THP-1 [4]; in the series with THP-1 [5]; in [6]) was “Active” in each case. Also, the viability at 72 h, 20 µM in series [7] was found to be 93%. In addition, the IC50 (usually the midpoint of a concentration-inhibition curve) in the series with THP-1 [8] was 4 µM; in the series with THP-1 [9], more than 20 µM; in the series with THP-1 [10], 12.1 µM.

For `C/C(=N\OCC(=O)Nc1cccc(F)c1)C1=C(O)c2ccccc2S(=O)(=O)N1C`, the viability at 72 h, 20 µM in series [7] came out at 95.5%. Besides, the concentration for half-maximal inhibition (IC50) in the series on THP-1 [8] is 9.4 µM; in the series with THP-1 [9], more than 20 µM; with THP-1 [10] it was more than 20 µM.

As to `CCOC1=C(/C(C)=N/OCC(=O)Nc2ccc(F)c(Cl)c2)N(C)S(=O)(=O)c2ccccc21`, the viability at 72 h, 20 µM in [7] worked out at 97.5%. The IC50 in the series with THP-1 [8], in the series with THP-1 [9] and in the series on THP-1 [10] was more than 20 µM throughout.

For `COc1ccc(NC(=O)CO/N=C(\C)C2=C(O)c3ccccc3S(=O)(=O)N2C)cc1`, the viability at 72 h, 20 µM in [7] turned out to be 97.5%. The 50% inhibitory concentration (IC50) in the series on THP-1 [8], in the series with THP-1 [9] and in the series with THP-1 [10] was more than 20 µM throughout.

On to `CCOC1=C(/C(C)=N/OCC(=O)Nc2ccc(Cl)c(C(F)(F)F)c2)N(C)S(=O)(=O)c2ccccc21`, for which, in series [7], the viability at 72 h, 20 µM is 90.2%. In addition, the concentration for half-maximal inhibition (IC50) in the series on THP-1 [8], in the series with THP-1 [9] and in the series with THP-1 [10] was more than 20 µM throughout.

With `CCOC1=C(/C(C)=N/OCC(=O)Nc2ccccc2)N(C)S(=O)(=O)c2ccccc21`, the viability at 72 h, 20 µM in [7] is 93%. The IC50 in the series on THP-1 [8], in the series with THP-1 [9] and in the series on THP-1 [10] was more than 20 µM each time.

`CCOC1=C(/C(C)=N/OCC(=O)Nc2cccc(OC)c2)N(C)S(=O)(=O)c2ccccc21`: the viability at 72 h, 20 µM in series [7] came out at 96.2%. In addition, the 50% inhibitory concentration (IC50) with THP-1 [8], in the series on THP-1 [9] and in the series on THP-1 [10] was more than 20 µM in each case.

For the compound `CCc1ccc(CCOc2ccc(CC3SC(=O)NC3=O)cc2)nc1` (stereo not drawn) [PIOGLITAZONE], the IC50 in the series with THP-1 [8] amounted to 18.6 µM.

Take `CCOC1=C(/C(C)=N/OCC(=O)Nc2cccc(F)c2)N(C)S(=O)(=O)c2ccccc21`: the viability at 72 h, 20 µM in series [7] stood at 92%. For the same compound, the half-maximal inhibitory concentration (IC50) in the series on THP-1 [8], in the series on THP-1 [9] and with THP-1 [10] was more than 20 µM in each case.

As to `CCOC1=C(/C(C)=N/OCC(=O)Nc2ccc(OC)cc2)N(C)S(=O)(=O)c2ccccc21`, the viability at 72 h, 20 µM in series [7] amounted to 94.2%. Besides, the half-inhibitory concentration (IC50) in the series on THP-1 [8], with THP-1 [9] and in the series with THP-1 [10] was more than 20 µM throughout.

On to `C/C(=N\OCC(=O)Nc1c(F)cccc1F)C1=C(O)c2ccccc2S(=O)(=O)N1C`, for which the viability at 72 h, 20 µM in [7] worked out at 92.2%. In addition, the concentration for half-maximal inhibition (IC50) in the series on THP-1 [8], in the series with THP-1 [9] and in the series on THP-1 [10] was more than 20 µM each time.

On to `C/C(=N\OCC(=O)Nc1ccc(Cl)c(C(F)(F)F)c1)C1=C(O)c2ccccc2S(=O)(=O)N1C`, for which the inhibition entry with THP-1 [1], in the series with THP-1 [2], in the series on THP-1 [3], in the series on THP-1 [4] and in the series with THP-1 [5] was “Active” throughout. Also, the inhibition (commonly the drop in the measured response relative to a control, in per cent) in series [6] was determined as 75%. In addition, the viability at 72 h, 20 µM in [7] is 91.2%. For the same compound, the concentration for half-maximal inhibition (IC50) in the series on THP-1 [8] is 2.5 µM; in the series with THP-1 [9], more than 20 µM; in the series with THP-1 [10], 6 µM.

On to `C/C(=N\OCC(=O)Nc1ccccc1)C1=C(O)c2ccccc2S(=O)(=O)N1C`, for which, in [7], the viability at 72 h, 20 µM turned out to be 94.1%. For the same compound, the IC50 in the series on THP-1 [8], in the series with THP-1 [9] and with THP-1 [10] was more than 20 µM each time.

As to `CCOC1=C(/C(C)=N/OCC(=O)Nc2c(F)cccc2F)N(C)S(=O)(=O)c2ccccc21`, the viability at 72 h, 20 µM in series [7] worked out at 92.3%. The IC50 in the series on THP-1 [8], in the series on THP-1 [9] and in the series on THP-1 [10] was more than 20 µM throughout.

On to `C/C(=N\OCC(=O)Nc1ccc(F)c(Cl)c1)C1=C(O)c2ccccc2S(=O)(=O)N1C`, for which the viability at 72 h, 20 µM in series [7] was determined as 95.1%. Further, the IC50 in the series with THP-1 [8], in the series on THP-1 [9] and in the series with THP-1 [10] was more than 20 µM each time.

For the compound `COc1cccc(NC(=O)CO/N=C(\C)C2=C(O)c3ccccc3S(=O)(=O)N2C)c1`, the viability at 72 h, 20 µM in series [7] was found to be 92.5%. In addition, the half-maximal inhibitory concentration (IC50) in the series with THP-1 [8], in the series with THP-1 [9] and in the series on THP-1 [10] was more than 20 µM each time.

Turning to `CN1C(C(=O)Nc2ccccn2)=C(O)c2ccccc2S1(=O)=O` [PIROXICAM], the IC50 with THP-1 [10] was more than 20 µM.

In the case of `CCOC1=C(/C(C)=N/OCC(=O)Nc2ccc(C(F)(F)F)cc2)N(C)S(=O)(=O)c2ccccc21`, in series [7], the viability at 72 h, 20 µM was 93%. Further, the IC50 with THP-1 [8] is 5.7 µM; with THP-1 [9], 16.7 µM; in the series on THP-1 [10], more than 20 µM.
